Measurements from ChEMBL document CHEMBL1833841, “Synthesis and biological evaluation of a novel class of isatin analogs as dual inhibitors of tubulin polymerization and Akt pathway” (Bioorg Med Chem, 2011).
Calls of active or inactive are those of the source. No cut-off for these calls is given here.

Experiments:
[1] = target: RAC-alpha serine/threonine-protein kinase (Homo sapiens) (UniProt P31749); test: Inhibition of AKT phosphorylation in human HT-29 cells assessed as p-AKT level at 2 uM after 24 hrs by Western blotting; assay type: cell-based
In short: (§1)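 HT29 cells treated 24 h with 1 or 2 µM compound or no drug. Lysed in HEPES/NaCl/EDTA/NP40 buffer with phosphatase and protease inhibitors. Protein equalized by Bradford, run on 10% gels, semi-dry transfer to nitrocellulose, blocked in 5% milk. Pan-Akt or phospho-Akt rabbit polyclonal primaries overnight at 4°C, HRP secondaries, chemiluminescence. β-actin loading control.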

HT-29 [2] = test: Induction of apoptosis in human HT-29 cells assessed as viable cells at 1.25 uM after 24 hrs by PE annexin V and 7-Aminoactinomycin D staining-based flow cytometry (reference value: 93.2%); assay type: functional; conditions: HT-29, 24 h, read-out: Activity
In short: (§2)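 HT29 cells were treated with 1.25–5.0 µM compound or DMSO for 24 h at 37°C, harvested by low-speed centrifugation and washed twice in cold PBS. They were resuspended in binding buffer at 1×10^6 cells/ml, stained with PE annexin V and 7-AAD for 15 min at RT in the dark, and quantified by flow cytometry.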

[3] = target: RAC-alpha serine/threonine-protein kinase (Homo sapiens) (UniProt P31749); test: Inhibition of AKT phosphorylation in human HT-29 cells assessed as p-AKT level at 1 uM after 24 hrs by Western blotting; assay type: cell-based; in short: as §1
HT-29 [4] = test: Induction of apoptosis in human HT-29 cells at 5 uM after 24 hrs by PE annexin V and 7-Aminoactinomycin D staining-based flow cytometry (reference value: 6.8%); assay type: functional
In short: (§3)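 HT29 cells (RPMI, 10% FBS) treated with 1.25, 2.5 or 5 μM, or DMSO control, for 24 h at 37 °C. Cells then harvested, washed twice in cold PBS and resuspended at 1×10^6 cells/ml in binding buffer. Stained with PE annexin V and 7-AAD for 15 min at RT in the dark, then analysed by flow cytometry. 7-AAD-positive cells counted as dead.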

HT-29 [5] = test: Induction of apoptosis in human HT-29 cells assessed as DNA fragmentation at 5 uM after 48 hrs by TUNEL assay; assay type: functional, cell-based
In short: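 1×10^5 HT29 cells/well grown 24 h in 10% serum medium, then exposed to 5 µM compound. Fragmented DNA stained with ApopTag Red in situ kit, Hoechst nuclear counterstain. Red TUNEL-positive versus blue total nuclei scored by fluorescence microscopy.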

HT-29 [6] = test: Cytotoxicity against human HT-29 cells after 48 hrs by MTS assay; assay type: functional, cell-based; conditions: HT-29, 48 h
In short: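 HT29 cells maintained in RPMI with 10% FBS. 5×10^3 cells/well were left to adhere 24 h, then exposed 48 h to compound (DMSO stock diluted in DMEM, 0.5–50 µM). MTS absorbance at 490 nm normalized to control. IC50 from sigmoidal variable-slope fit. Triplicates, at least two independent experiments.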

HT-29 [7] = test: Induction of apoptosis in human HT-29 cells assessed as viable cells at 2.5 uM after 24 hrs by PE annexin V and 7-Aminoactinomycin D staining-based flow cytometry (reference value: 93.2%); assay type: functional; conditions: HT-29, 24 h, read-out: Activity; in short: as §2
HT-29 [8] = test: Induction of apoptosis in human HT-29 cells assessed as early apoptotic cells at 2.5 uM after 24 hrs by PE annexin V and 7-Aminoactinomycin D staining-based flow cytometry (reference value: 1.37%); assay type: functional; in short: as §2
HT-29 [9] = test: Induction of apoptosis in human HT-29 cells assessed as increase in caspase 3/7 activation after 24 hrs by fluorescence spectrophotometry; assay type: functional, cell-based
In short: (§4)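 HT29 cells seeded at 1×10^4/well and grown 24 h, then treated 24 h with 1.25–5 µM compound or DMSO. Equal volume of Apo-ONE caspase-3/7 reagent added, shaken 30 s, incubated 2 h at RT. Cleaved-substrate fluorescence read at ex 498/em 521 nm, expressed relative to DMSO cells. Means ± SD, triplicate, one representative experiment.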

Bos taurus = species: Bos taurus; test: Inhibition of bovine brain tubulin polymerization at 10 uM after 1 hrs by fluorescence assay
In short: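 Compound at 10 µM final, DMSO as control. Fluorescence (ex 360, em 440 nm) read every 10 s for 1 h at 37°C, duplicate wells.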

MEF = test: Cytotoxicity against mouse MEF cells after 48 hrs by MTS assay; assay type: cell-based
In short: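 Mouse embryonic fibroblasts exposed to compound for 48 h; viability then read by MTS colorimetric assay. IC50 derived from the viability data.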

HT-29 [10] = test: Induction of apoptosis in human HT-29 cells assessed as late apoptosis or necrotic cells at 1.25 uM after 24 hrs by PE annexin V and 7-Aminoactinomycin D staining-based flow cytometry (reference value: 4.1%); assay type: functional; in short: as §2
HT-29 [11] = test: Induction of apoptosis in human HT-29 cells assessed as dead cells at 5 uM after 24 hrs by PE annexin V and 7-Aminoactinomycin D staining-based flow cytometry (reference value: 1.33%); assay type: functional; in short: as §3
A549 = test: Cytotoxicity against human A549 cells after 48 hrs by MTS assay; assay type: functional, cell-based; conditions: A549, 48 h
In short: (§5)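 A549, MCF-7 and UACC903 cells grown in DMEM with 10% FBS at 37°C, 5% CO2. 5×10^3 cells/well were left to adhere 24 h, then treated 48 h with compound (DMSO stock diluted in DMEM, 0.5–50 µM). MTS read at 490 nm and normalized to control. Dose-response fitted as sigmoidal, variable slope. Triplicates from at least two independent experiments.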

HT-29 [12] = test: Induction of apoptosis in human HT-29 cells after 24 hrs by PE annexin V and 7-Aminoactinomycin D staining-based flow cytometry; assay type: functional, cell-based; in short: as §2
UACC-903 = test: Cytotoxicity against human UACC903 cells after 48 hrs by MTS assay; assay type: functional, cell-based; conditions: UACC-903, 48 h; in short: as §5
HT-29 [13] = test: Inhibition of AKT expression in human HT-29 cells assessed as total AKT level at 1 uM after 24 hrs by Western blotting; assay type: functional, cell-based; in short: as §1
HT-29 [14] = test: Induction of apoptosis in human HT-29 cells assessed as late apoptosis or necrotic cells at 5 uM after 24 hrs by PE annexin V and 7-Aminoactinomycin D staining-based flow cytometry (reference value: 4.1%); assay type: functional; in short: as §2
HT-29 [15] = test: Induction of apoptosis in human HT-29 cells assessed as late apoptosis or necrotic cells at 2.5 uM after 24 hrs by PE annexin V and 7-Aminoactinomycin D staining-based flow cytometry (reference value: 4.1%); assay type: functional; in short: as §2
HT-29 [16] = test: Induction of apoptosis in human HT-29 cells at 1.25 uM after 24 hrs by PE annexin V and 7-Aminoactinomycin D staining-based flow cytometry; assay type: functional; in short: as §3
HT-29 [17] = test: Inhibition of AKT expression in human HT-29 cells assessed as total AKT level at 2 uM after 24 hrs by Western blotting; assay type: functional, cell-based; in short: as §1
HT-29 [18] = test: Induction of apoptosis in human HT-29 cells assessed as early apoptotic cells at 1.25 uM after 24 hrs by PE annexin V and 7-Aminoactinomycin D staining-based flow cytometry (reference value: 1.37%); assay type: functional; in short: as §2
HT-29 [19] = test: Induction of apoptosis in human HT-29 cells assessed as dead cells at 2.5 uM after 24 hrs by PE annexin V and 7-Aminoactinomycin D staining-based flow cytometry (reference value: 1.33%); assay type: functional; in short: as §3
HT-29 [20] = test: Induction of apoptosis in human HT-29 cells assessed as viable cells at 5 uM after 24 hrs by PE annexin V and 7-Aminoactinomycin D staining-based flow cytometry (reference value: 93.2%); assay type: functional; conditions: HT-29, 24 h, read-out: Activity; in short: as §2
HT-29 [21] = test: Induction of apoptosis in human HT-29 cells assessed as increase in caspase 3/7 activation after 24 hrs by fluorescence spectrophotometry relative to control; assay type: functional; set-up: concentration or dose not given beside the values; in short: as §4
HT-29 [22] = test: Induction of apoptosis in human HT-29 cells assessed as early apoptotic cells at 5 uM after 24 hrs by PE annexin V and 7-Aminoactinomycin D staining-based flow cytometry (reference value: 1.37%); assay type: functional; in short: as §2
HT-29 [23] = test: Induction of apoptosis in human HT-29 cells assessed as dead cells at 1.25 uM after 24 hrs by PE annexin V and 7-Aminoactinomycin D staining-based flow cytometry (reference value: 1.33%); assay type: functional; in short: as §3
HT-29 [24] = test: Induction of apoptosis in human HT-29 cells at 2.5 uM after 24 hrs by PE annexin V and 7-Aminoactinomycin D staining-based flow cytometry; assay type: functional; in short: as §3
MCF7 = test: Cytotoxicity against human MCF7 cells after 48 hrs by MTS assay; assay type: functional, cell-based; conditions: MCF7, 48 h; in short: as §5

RAC-alpha serine/threonine-protein kinase (Homo sapiens), sequence (P31749 whole entry): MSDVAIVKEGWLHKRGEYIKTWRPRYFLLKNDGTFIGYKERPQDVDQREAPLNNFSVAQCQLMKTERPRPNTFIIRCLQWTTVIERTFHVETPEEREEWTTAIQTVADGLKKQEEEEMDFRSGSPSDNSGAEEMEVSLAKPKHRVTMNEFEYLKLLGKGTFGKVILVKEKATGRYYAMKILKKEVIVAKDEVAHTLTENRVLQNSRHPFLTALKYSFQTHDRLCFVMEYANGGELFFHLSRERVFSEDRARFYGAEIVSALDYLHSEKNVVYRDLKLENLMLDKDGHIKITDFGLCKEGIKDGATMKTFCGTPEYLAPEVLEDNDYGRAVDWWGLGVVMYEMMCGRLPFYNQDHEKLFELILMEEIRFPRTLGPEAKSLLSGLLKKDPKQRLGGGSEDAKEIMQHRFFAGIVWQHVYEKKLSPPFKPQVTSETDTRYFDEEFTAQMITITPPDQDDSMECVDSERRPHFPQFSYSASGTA

| SMILES | viability at 1.25 µM (HT-29 [2]) [%] | inhibition [3] | Activity (HT-29 [4]) [%] | Activity (HT-29 [5]) | IC50 (HT-29 [6]) [nM] | viability at 2.5 µM (HT-29 [7]) [%] | Activity (HT-29 [8]) [%] | Activity (HT-29 [9]) | inhibition (Bos taurus) [%] | IC50 (MEF) [nM] | Activity (HT-29 [10]) [%] | Activity (HT-29 [11]) [%] | IC50 (A549) [nM] | Activity (HT-29 [12]) | IC50 (UACC-903) [nM] | inhibition (HT-29 [13]) | Activity (HT-29 [14]) [%] | Activity (HT-29 [15]) [%] | Activity (HT-29 [16]) [%] | inhibition (HT-29 [17]) | other results |
| --- | --- | --- | --- | --- | --- | --- | --- | --- | --- | --- | --- | --- | --- | --- | --- | --- | --- | --- | --- | --- | --- |
| O=C1C(=O)N(CCCN=C=S)c2c(Br)cc(Br)cc21 | 91.5 | inactive | 61.5 | Active | 1560 | 78.8 | 6.93 | Dose-dependent effect | 62 | > 20000 | 3.79 | 8.22 | 2130 | Dose-dependent effect | 4370 | inactive | 48.5 | 11.4 | 8.54 | Active | inhibition [1]: Active; Activity (HT-29 [18]): 2.83%; Activity (HT-29 [19]): 2.9%; viability at 5 µM (HT-29 [20]): 38.5%; fold change (FC) (HT-29 [21]): 16; Activity (HT-29 [22]): 4.78%; Activity (HT-29 [23]): 1.92%; Activity (HT-29 [24]): 21.23%; IC50 (MCF7): 8960 nM |
| N#CSCc1ccc(CN2C(=O)C(=O)c3cc(Br)cc(Br)c32)cc1 | 88.5 | inactive | 66.98 | Active | 1140 | 60.6 | 10.6 | Dose-dependent effect | 71 | > 20000 | 4.46 | 11.4 | 2530 | Dose-dependent effect | 2230 | Active | 52.9 | 21.1 | 11.47 | Active | Activity (HT-29 [18]): 4.42%; Activity (HT-29 [19]): 7.76%; viability at 5 µM (HT-29 [20]): 33.1%; fold change (FC) (HT-29 [21]): 16; Activity (HT-29 [22]): 2.68%; Activity (HT-29 [23]): 2.59%; Activity (HT-29 [24]): 39.46%; IC50 (MCF7): 24700 nM |
